High-throughput results (PubChem)
An excerpt weighted towards active compounds, which were near 12% of everything screened.
Dynein cargo inh – dynein cargo transport inhibition; 3617.4 mouse cells, GR-EGFP nuclear translocation imaging; test concentration mostly 20 µM; stimulated with dexamethasone, 1 µM; stronger effect = lower value; 220,000 compounds, 0.47% hits; z-score, hits read low;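 active = plate z-score of nuclear minus cytoplasmic receptor signal below a set negative limit, without overly bright fluorescence or cell loss, cut at about -3.5 in these data, passing the limit was not always enough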;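 note: z-score of nuclear minus cytoplasmic ring GR-EGFP intensity difference per well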
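Medium: Induction medium lacking tetracycline, stripped serum | Probe or stimulus: 1.0 µM final dexamethasone stimulus | Schedule: 48 h induction, then 1 h compound, then 30 min agonist, 37 °C | Signal: Automated 10x imaging of fixed Hoechst-stained cells | Evaluation: Per-cell GR-EGFP intensity, nucleus versus surrounding cytoplasmic ring, well-averaged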
bCat nuc transl – beta-catenin nuclear translocation modulation. 190,000 compounds, 0.3% hits. nuclear translocation activity, % at 5 µM. AID 1665. HeLa beta-catenin nuclear translocation, immunofluorescence imaging;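 active = nuclear translocation activity above 50% at 5 µM, with a well cell count of 50 or more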;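 note: per-cell ratio of nuclear to cytoplasmic median beta-catenin stain intensity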
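test system = HeLa cells, endogenous beta-catenin | dosing = single 5 µM dose plus 0.02–20 µM confirmation series | times = compound treatment 24 h, 37°C, 5% CO2 | technique = beta-catenin immunofluorescence imaging with DAPI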
MT stabilize HCS – microtubule stabilizers in HeLa cells; HeLa tubulin immunostaining HCS, 24 h; share of cells brighter than vehicle mean+2SD; % tubulin-high responders, % at 10 µM; 200,000 compounds, 0.83% hits; AID 2205;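 active = plate Z-score above 3 for both tubulin-high and condensed-nucleus cell shares, with cell loss under 80%, at 10 µM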;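 note: anti alpha tubulin signal scored within the nucleus-defined area of each cell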
L major viab – reduces viability of Leishmania major promastigotes. inhibition, % at 10 µM. AID 1063. 200,000 compounds, 9% hits. resazurin fluorescence viability; in the data active = inhibition above about 50%;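 note: promastigotes grown with compound for 44 hours at 28 °C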
CHOP inhibitor – inhibitors of CHOP induction in ER stress response; CHO-K1 CHOP-promoter luciferase, tunicamycin-induced, 15-18 h; inhibition, % at 10 µM; 220,000 compounds, 3.8% hits;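 active = compounds that reduced the stress-induced luciferase reporter signal by more than about 70% of percent inhibition, limit read from the data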
Autophagy mod – modulators of autophagy. MEF GFP-LC3 puncta imaging; test concentration mostly 10 µM. calls only at 10 µM (by protocol). 190,000 compounds, 0.98% hits. AID 463193;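 active = percentage of spot-positive cells more than 3 SD above its plate mean, without a fluorescence outlier flag or 80% toxicity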
Hits are given with their value; i = inactive; nt = no result given; + = active, no number.

SMILES	Dynein cargo inh	bCat nuc transl	MT stabilize HCS	L major viab	CHOP inhibitor	Autophagy mod
CN(C)S(=O)(=O)c1cccc(C(=O)Nc2ccccc2)c1	i	i	i	i	i	i
CS(=O)(=O)Nc1ccc(C2=NN(S(C)(=O)=O)C(c3ccccc3)C2)cc1 (stereo not given)	i	i	i	i	i	i
COc1c(C)cc(C(=O)C2CCCN(C(=O)c3ccc4cc[nH]c4c3)C2)cc1C (stereo not given)	i	i	i	65	i	i
COC(=O)c1cn(NC(=O)CC2CCCCC2)c(=O)c2ccccc12	i	i	i	i	72	i
CN(C)/C=C/C(=O)c1cccc([N+](=O)[O-])c1	i	i	i	i	i	+
Cc1cc(C(=O)CN2C(=O)CN(C)C2=O)c(C)n1-c1cccc(S(=O)(=O)N2CCOCC2)c1	i	i	i	i	i	i
CCC1CCCCN1C1Sc2ccc(C(=O)OC)cc2NC1=O (stereo not given)	i	i	i	100	i	i
CC(=O)N1CCc2c(sc(NC(=O)c3ccc4c(c3)OCCO4)c2C#N)C1	i	57	34	54	nt	i
CCOC(=O)C1CCN(Cc2cn(C)nc2-c2ccc(Oc3ccccc3)cc2)CC1	i	i	i	78.8	i	i
COc1ccc2nc(NC3=NC(c4ccccc4)CC(=O)N3)nc(C)c2c1 (stereo not given)	i	i	i	94	i	i
CCCCCCCc1nc2c(=O)n(C)c3ccccc3c2o1	i	nt	i	i	89	i
O=C(O)CC1SC(N/N=C/c2ccc(Br)cc2)NC1=O (stereo not given)	i	i	i	i	i	i
CN(C)S(=O)(=O)c1ccc(C(=O)Nc2nnc(-c3cccs3)o2)cc1	i	i	i	53	i	i
Cc1ccccc1OCC(=O)N/N=C/c1cn(Cc2ccccc2)c2ccccc12	i	i	i	i	73	i
Cc1cccc(C(=O)OCC(=O)NCCCc2ccccc2)c1	i	i	i	i	i	i
CC(NC(=O)/C=C/c1ccco1)c1nc2ccccc2n1Cc1ccccc1F (stereo not given)	i	i	i	i	i	i
O=C(O)/C(=C\c1ccc(Cl)cc1)c1ccc(F)cc1	i	i	i	i	i	i
Cc1ccc(NC(=O)COC(=O)Cc2ccsc2)cc1S(=O)(=O)N1CCOCC1	i	i	i	i	i	i
CCc1cc2c3c(c(=O)oc2cc1O)CCCC3	i	i	i	i	90	i
COC(=O)c1ccccc1NC(=O)CSc1nnc(-c2cccnc2)n1C	i	i	i	i	i	i
CCn1ccnc1CN1CCc2c([nH]c3ccccc23)C1C(C)(C)C (stereo not given)	i	i	i	52.4	i	i
Cc1ccn2c(Nc3ccccc3C)c(-c3cccnc3)nc2c1	i	i	i	i	i	i
CN(CC(O)COc1ccc(OCC(O)CN(C)C2CCCCC2)cc1)C1CCCCC1 (stereo not given)	i	i	i	63	i	+
CC12CN(S(=O)(=O)c3ccccc3)CC(C)(CN(S(=O)(=O)c3ccccc3)C1)C2	i	nt	i	i	i	i
O=S(=O)(NC1CCN(Cc2ccccc2)CC1)c1cccc2cccnc12	i	i	i	67	i	i
SMILES	Dynein cargo inh	bCat nuc transl	MT stabilize HCS	L major viab	CHOP inhibitor	Autophagy mod
c1ccc(CCNc2ncnc3scc(C4COc5ccccc5O4)c23)cc1 (stereo not given)	i	i	i	84.8	i	i
O=C(CSc1ncn[nH]1)N1N=C2/C(=C/c3ccccc3)CCCC2C1c1ccccc1 (stereo not given)	i	i	i	i	i	i
O=C(NCCCN1CCOCC1)c1ccc(-c2ccc(Cl)cc2)o1	i	i	i	i	i	i
Cc1ccc(-n2c(C)cc(C(=O)CN3CCOCC3)c2C)cc1C	i	i	i	57	i	i
Cc1ccc(NC(=O)CNc2ccccc2CN(C)C2CCCCC2)cc1	i	i	i	60.4	i	i
O=C(O)c1cccc(COCC(F)(F)C(F)F)c1	i	i	i	i	i	+
CCC(=O)c1ccccc1OCC(=O)Nc1c(C)cccc1C	i	i	i	i	i	i
CCCC(=O)Nc1cc(-c2cn3cccnc3n2)ccc1OC	i	i	i	63.0	i	i
N/C(=N\OC(=O)c1cc(-c2ccccc2)nc2ccccc12)c1ccccn1	i	i	i	i	74	i
Cc1c(C(=O)N2CCC(C)CC2)sc2ncnc(N(C)c3ccccc3)c12	i	i	i	i	i	i
CCOc1ccc(C(=O)OCC(=O)NCc2ccco2)cc1OCC	i	i	i	i	i	i
Oc1ccc(-c2nccc(-c3ccc(Cl)cc3Cl)n2)cc1	i	i	i	i	79.9	i
CCOc1ccccc1Nc1nc(-c2sc(NC(=O)c3ccc([N+](=O)[O-])cc3)nc2C)cs1	i	nt	i	i	82	i
Cn1c(Cn2c(=O)sc3ccccc32)nnc1SCc1ccccc1	i	i	i	i	i	i
COc1ccccc1N1CCN(C(=O)CSc2nnc3c4ccccc4nc(Cc4ccccc4)n23)CC1	i	i	i	i	i	i
O=C(Nc1ccc(Cc2ccncc2)cc1)C1CCC(N2C(=O)C3C4C=CC(C4)C3C2=O)CC1 (stereo not given)	i	nt	i	62	i	i
COc1ccc(NS(=O)(=O)c2ccc3nc(COc4cccc5ccccc45)[nH]c3c2)cc1	i	i	i	95	i	i
CCOc1ccc(N(CC(=O)NC(C(C)C)C(C)C)S(=O)(=O)c2ccc(OC)c(OC)c2)cc1	i	i	i	i	i	i
O=C(CCN1C(=O)c2ccc([N+](=O)[O-])cc2C1=O)Nc1cccc(O)c1	i	i	i	i	i	i
CCC1(CC)C(=O)C(C)(C)C(=O)OC1c1cccs1 (stereo not given)	i	nt	i	i	i	i
COc1ccc(C(=O)Nc2nc3c(s2)Cc2cc(OC)ccc2-3)cc1	i	i	i	96	i	i
O=C(Nc1ccc2nc(-c3cccnc3)[nH]c2c1)C12CC3CC(CC(C3)C1)C2	i	nt	i	77	i	i
COc1ccc(Cn2c(-c3ccc(C)cc3)c[n+]3ccccc23)cc1	i	i	i	100	i	i
CN(CCn1ccnc1)Cc1cn(Cc2ccccc2)nc1-c1ccc2c(c1)OCO2	i	i	nt	nt	i	nt
Cc1ccc(-c2noc(CSc3nnc(CCc4ccccc4)n3-c3ccccc3)n2)cc1	i	i	i	i	i	i
CC(=O)Nc1ccc(NC(=O)CSc2ccc(C(F)(F)F)cc2[N+](=O)[O-])cc1	i	i	i	i	i	i
Cc1ccc2nc(NNC(=O)c3ccc4c(c3)OCCO4)sc2c1	i	i	i	i	i	i
CCOC(=O)N1CCN(C(=O)C(C)(C)Oc2ccc(Cl)cc2)CC1	i	nt	i	i	83.2	i
Cc1cc(C)c2cc(C#N)c(N3CCCN(S(=O)(=O)c4ccccc4)CC3)nc2c1	i	nt	i	i	nt	i
